The record followed here is ChEMBL document CHEMBL1125887, “Nucleosides and nucleotides. 94. Radical deoxygenation of tert-alcohols in 1-(2-C-alkylpentofuranosyl) pyrimidines: synthesis of (2'S)-2'-deoxy-2'-C-methylcytidine, an antileukemic nucleoside” (J Med Chem, 1991).

One assay has as its system CCRF-CEM. In words: Concentration required for 50% inhibition of cell growth of CCRF CEM leukemic cell lines in human. The assay is classed as functional, cell-based. In a few lines: (§1)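 MTT growth assay: each tumor cell line seeded at 1 × 10^4 cells/well and incubated with or without test compound for 72 h. MTT was then added and OD at 570 nm was read. % inhibition = [1 − OD(sample well)/OD(control well)] × 100. IC50 is the concentration in μg/mL giving 50% inhibition of cell growth.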

The subject of the next assay is HL-60. Nature of the assay: Concentration required for 50% inhibition of cell growth of HL60 leukemic cell lines in human. The assay is classed as functional, cell-based. The procedure, abridged: as §1
The subject of assay [1] is KATO III stomach cancer cell line. Nature of the assay: Concentration required for 50% inhibition of human […] carcinoma KATO III solid cell lines. The assay is classed as functional, cell-based. In a few lines: as §1
A further assay relates to L1210. Nature of the assay: Concentration required for 50% inhibition of cell growth of L1210 leukemic cell lines in mouse. It is filed as functional, cell-based. In a few lines: as §1
For another assay, the system named is MOLT-4. In words: Concentration required for 50% inhibition of cell growth of MOLT-4 leukemic cell lines in human. It is filed as functional, cell-based. In a few lines: as §1
Another assay concerns PC10. In words: Concentration required for 50% inhibition of human lung squamous cell carcinoma PC10 solid cell lines. It is filed as functional, cell-based. The procedure, abridged:
as §1

For a further assay, the system named is PC-14. In words: Concentration required for 50% inhibition of human lung squamous cell carcinoma PC14 solid cell lines. It is filed as functional, cell-based. In a few lines: as §1
The next assay has as its system SW480. In words: Concentration required for 50% inhibition of human […] carcinoma SW 480 solid cell lines. The assay is classed as functional, cell-based. The procedure, abridged: as §1
The next assay relates to TE-2. Nature of the assay: Concentration required for 50% inhibition of human […] squamous cell carcinoma TE2 solid cell lines. The assay is classed as functional, cell-based. In a few lines:
as §1

In a further assay the test system is U-937. Nature of the assay: Concentration required for 50% inhibition of cell growth of U937 leukemic cell lines in human. It is filed as functional, cell-based. In a few lines: as §1
Another assay has as its system K562. Nature of the assay: Concentration required for 50% inhibition of cell growth of K562 leukemic cell lines in human. The assay is classed as functional, cell-based. In a few lines:
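Tumour cells seeded at 1 × 10^4/well were grown with or without test compound for 72 h. MTT was then added and OD at 570 nm read. % inhibition = [1 − OD(sample)/OD(control)] × 100. IC50 is the concentration in μg/mL giving 50% growth inhibition.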

The next assay concerns T-24. In words: Concentration required for 50% inhibition of human bladder transitional-cell carcinoma T24 solid cell lines.

Values after ≈ are worked out from the molar mass of the structure shown.

In the case of `C[C@H]1[C@H](O)[C@@H](CO)O[C@H]1n1ccc(N)nc1=O`, the IC50 in the assay with CCRF-CEM is 0.15 µg/mL (≈ 0.622 µM); with HL-60, 0.65 µg/mL (≈ 2.69 µM); in assay [1], more than 100 µg/mL; in the assay on L1210, 0.26 µg/mL (≈ 1.08 µM); with MOLT-4, 0.032 µg/mL (≈ 0.133 µM); in the assay on PC10, 81.8 µg/mL (≈ 339 µM). Further, the IC50 with PC-14 is more than 100 µg/mL; in the assay on SW480 it was more than 100 µg/mL; in the assay with TE-2, more than 100 µg/mL; in the assay with U-937, 0.38 µg/mL (≈ 1.58 µM); with K562, 2.2 µg/mL (≈ 9.12 µM); in the assay with T-24, 1.1 µg/mL (≈ 4.56 µM).
The compound `Cc1cn([C@@H]2O[C@H](CO)C(O)[C@H]2C)c(=O)[nH]c1=O` (some centres not stated) gave an IC50 in the assay with L1210 of 32 µg/mL (≈ 125 µM).
Still for that read-out and setting: with `C[C@]1(O)[C@H](O)[C@@H](CO)O[C@H]1n1ccc(N)nc1=O` the figure was more than 100 µg/mL.
On to `Nc1ccn([C@@H]2O[C@H](CO)[C@@H](O)[C@@H]2O)c(=O)n1` [CYTARABINE], for which the IC50 in the assay on HL-60 is more than 0.1 µg/mL; in assay [1], more than 100 µg/mL; with PC10, more than 100 µg/mL; in the assay on PC-14 it was more than 100 µg/mL; in the assay with SW480 it was more than 100 µg/mL; in the assay with TE-2, more than 100 µg/mL. The IC50 in the assay with U-937 was 0.31 µg/mL (≈ 1.27 µM); in the assay on T-24 it was more than 100 µg/mL.
`CC[C@@H]1C(O)[C@@H](CO)O[C@H]1n1ccc(N)nc1=O` (some centres not stated) had an IC50 in the assay with L1210 of more than 100 µg/mL.
In the assay with L1210, `C[C@@H]1[C@H](O)[C@@H](CO)O[C@H]1n1ccc(N)nc1=O` came in with a concentration for half-maximal inhibition (IC50) of 40 µg/mL (≈ 166 µM).
`C[C@@]1(O)[C@H](O)[C@@H](CO)O[C@H]1n1ccc(N)nc1=O` yielded a 50% inhibitory concentration (IC50) in the assay with L1210 of 12 µg/mL (≈ 46.6 µM). Compared with the last compound, the IC50 is about 3.3-fold lower.
For the compound `O=c1[nH]cc(F)c(=O)[nH]1` [FLUOROURACIL], the IC50 was more than 100 µg/mL in the assay with PC10 and 3.8 µg/mL (≈ 29.2 µM) with K562.
